Published values pooled from the literature.
Compare with care: the assays were run in different laboratories. ≈ marks a conversion by molar mass, not a printed value.

`O=c1c2ccccc2[se]n1-c1ccccc1` has an IC50 of 7.4 µM (Zika virus; viral replication; 48 h).
`NNC(=O)c1ccncc1` gave an MIC90 of greater than 500 µg/mL (Mycobacteroides abscessus; microbial growth, broth dilution).
With `C#CCCC1(CCC(=O)NCc2cc(=O)c(O)c(CNC(=O)CCCCCC)n2C)N=N1` the IC50 was greater than 100 µM (Pseudomonas aeruginosa; microbial growth; PAO1).
`N.N.[Cl][Pt][Cl]` gave an IC50 of 0.56 µM (SU-DHL-2; cell growth or viability, ATP luminescence; 72 h).
`NCC[C@H](O)C(=O)N[C@@H]1C[C@H](N)[C@@H](O[C@H]2O[C@H](CN)[C@@H](O)[C@H](O)[C@H]2O)[C@H](O)[C@H]1O[C@H]1O[C@H](CO)[C@@H](O)[C@H](N)[C@H]1O` has an MIC90 of 3.4 µg/mL (≈ 5.81 µM) (Mycobacteroides abscessus; microbial growth, broth dilution).
With `C#CCCCCC(=O)NCc1cc(=O)c(O)c(CNC(=O)CCCCCC)n1C` the IC50 was greater than 100 µM (Pseudomonas aeruginosa; microbial growth; PAO1).
`Cc1cc(=O)oc2cc(OCCCC[Se]C#N)ccc12` gave a GI50 of 2.2 µM (T47D; cell growth or viability, SRB).
`C[C@@H]1C[C@@H]([C@H](O)CC2CC(=O)NC(=O)C2)C(=O)[C@@H](C)C1` has an MIC of 16 µg/mL (≈ 56.9 µM) (Pseudomonas aeruginosa; microbial growth, broth dilution; ATCC27 ATCC27853).
With `C#CCCCCCC(=O)NCc1c(O)c(=O)cc(C)n1C` the IC50 was greater than 100 µM (Pseudomonas aeruginosa; microbial growth; PAO1).
`N#C[Se]CCCCOc1ccc2c(-c3ccccc3)cc(=O)oc2c1` gave a GI50 of 26 µM (T47D; cell growth or viability, SRB).
`C[C@@H](N)[C@H](O)CCCCCCCC(=O)CCCCCCCCCCCCCC[C@@H](O[C@@H]1O[C@H](CO)[C@H](O)[C@H](O)[C@H]1O)[C@@H](C)N` gave an inhibition of 99% (Pseudomonas aeruginosa; microbial growth, resazurin; ATCC27853; 50 µM).
For `O=[N+]([O-])c1ccc(NCCCCN=C=S)c2nonc12`, the IC50 was 2.8 µM (T47D; cell growth or viability, MTT; 24 h).
`Cc1c(Cl)c(=O)oc2cc(OCCCC[Se]C#N)ccc12` gave a GI50 of 13 µM (MIA PaCa-2; cell growth or viability, SRB).
